{"source": "paper PMC3428850", "about": "(Molecular cancer therapeutics, 2012)", "key": {"[1]": {"test_system": "PI-3K", "test": "PI-3K-dependent AKT phosphorylation", "type": "cell-based, human", "conditions": "read-out: IC50 PI-3K-mediated AKT phosphorylation; MCF7 cells, IGF-1 stimulated", "summary_of_the_method": "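MCF7 cells in RPMI 1640/10% FBS. Exposed to a concentration range of test compound for 1 h, then 50 ng/ml IGF-1 for 30 min. Western blot of AKT Ser473 relative to total AKT. Rise above unstimulated baseline in treated cells expressed as % of the rise in control cells. Mean of three independent experiments fitted to a sigmoidal dose-response curve for IC50.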"}, "[2]": {"molecular_target": "DNA-PK (Homo sapiens, UniProt P78527)", "test": "DNA-PK ex vivo pharmacodynamic assay, p53 peptide", "parameters": "species or system mice", "conditions": "SW-620, mouse, iv, read-out: inhibition of DNA-PK activity ex vivo in tumour", "summary_of_the_method": "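SW620 s.c. xenografts in female athymic CD1-nu/nu mice. Test compound 2.5 or 25 mg/kg i.v. (vehicle equimolar phosphoric acid, pH 5) or vehicle alone. Killed after 1 or 4 h. Tumours excised and homogenised. DNA-PK activity by ELISA of DNA-PK-dependent p53 peptide (Ser15) phosphorylation in homogenates. 3 mice per time point, mean ± SD.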"}, "[3]": {"test_system": "MDA-MB-231 cells", "test": "cell growth inhibition, SRB assay, 5-day continuous exposure", "type": "cell-based", "conditions": "Homo sapiens, MDA-MB-231, 120 h", "summary_of_the_method": "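Human cancer cells in RPMI 1640 with 10% FBS, penicillin/streptomycin, at 37 °C and 5% CO2. Test compound (10 mM DMSO stock) given by continuous exposure for 5 days. Growth measured by SRB assay. […] Means ± SD of 3 independent experiments.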"}, "[4]": {"test": "plasma pharmacokinetics following different routes of administration", "type": "in vivo, Balb C mice", "conditions": "for CL: mice", "summary_of_the_method": "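Female Balb C mice given test compound at 10 mg/kg i.v., i.p. or p.o. Vehicle: equimolar phosphoric acid in sterile saline, final pH 5. Plasma sampled at 5-360 min, 3 mice per time point. Plasma levels by LC-MS/MS. PK parameters calculated from mean values.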"}, "[5]": {"test_system": "M059-Fus-1 cells", "test": "clonogenic survival assay, DNA-PKcs-proficient cells", "type": "cell-based, human", "summary_of_the_method": "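Human glioblastoma M059J cells (DNA-PKcs-deficient) and M059-Fus-1 cells (chromosome 8 transfected; G-418 200 μg/ml) in DMEM/10% FBS. Etoposide or doxorubicin alone or with 1 μM test compound, or test compound alone, for 16 h. Reseeded drug-free. Crystal violet colony counts after 10-14 days. Fold enhancement as survival ratio. Means ± SD, n = 3.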"}, "[6]": {"test_system": "PI-3K", "test": "PI-3K-dependent AKT phosphorylation", "type": "cell-based, human", "conditions": "SW620 cells"}, "[7]": {"type": "in vivo, mice", "conditions": "for concentration at 60 min / concentration at 120 min: female, CD1-nu/nu (athymic), mouse, intravenous, 12.5 mg/kg", "summary_of_the_method": "(§1)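 Female athymic CD1-nu/nu mice kept in SPF isolators, bearing MCF7 or SW620 xenografts (650 mm³). Test compound 12.5 mg/kg i.v. in equimolar phosphoric acid/saline, pH 5. Tumours homogenised in PBS (1:3 w/v) on ice. Plasma and tumour concentrations by LC-MS/MS. Means ± SD of 3 mice per time point.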"}, "[8]": {"type": "in vivo, mice", "conditions": "for concentration at 60 min / concentration at 120 min: female, CD1-nu/nu (athymic), mouse, intravenous, 12.5 mg/kg", "summary_of_the_method": "as §1", "remark": "listed apart in the source"}, "[9]": {"test_system": "V3-YAC cells", "test": "clonogenic survival assay, DNA-PKcs-proficient cells", "type": "cell-based, Chinese hamster", "summary_of_the_method": "(§2)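 Chinese hamster ovary V3 cells (DNA-PKcs-deficient) and V3-YAC cells (human DNA-PKcs on YAC; kept under G-418 500 μg/ml) in RPMI 1640/10% FBS. Etoposide alone or with 1 μM test compound, or test compound alone, for 16 h. Reseeded drug-free. Crystal violet colony counts after 10-14 days. Fold enhancement as survival ratio. Means ± SD of 3 independent experiments.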"}, "[10]": {"test_system": "SW620 cells", "test": "clonogenic survival assay", "type": "cell-based, human"}, "[11]": {"test_system": "MCF7 cells", "test": "clonogenic survival assay", "type": "cell-based, human", "conditions": "MCF7, 1 μM, 16 hr exposure, single agent", "summary_of_the_method": "(§3)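 Cells in RPMI 1640/10% FBS were exposed in 6-well plates for 16 h to etoposide or doxorubicin with or without test compound (1 μM), or to test compound alone. Cells then harvested and reseeded in drug-free medium. Colonies stained with crystal violet after 10-14 days and counted automatically. Fold enhancement = survival with cytotoxic alone / survival with cytotoxic + 1 μM test compound. Means ± SD, n = 3.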"}, "[12]": {"molecular_target": "PI-3K γ (Homo sapiens, UniProt P48736)", "sequence (P48736 whole entry, species assumed, canonical isoform)": "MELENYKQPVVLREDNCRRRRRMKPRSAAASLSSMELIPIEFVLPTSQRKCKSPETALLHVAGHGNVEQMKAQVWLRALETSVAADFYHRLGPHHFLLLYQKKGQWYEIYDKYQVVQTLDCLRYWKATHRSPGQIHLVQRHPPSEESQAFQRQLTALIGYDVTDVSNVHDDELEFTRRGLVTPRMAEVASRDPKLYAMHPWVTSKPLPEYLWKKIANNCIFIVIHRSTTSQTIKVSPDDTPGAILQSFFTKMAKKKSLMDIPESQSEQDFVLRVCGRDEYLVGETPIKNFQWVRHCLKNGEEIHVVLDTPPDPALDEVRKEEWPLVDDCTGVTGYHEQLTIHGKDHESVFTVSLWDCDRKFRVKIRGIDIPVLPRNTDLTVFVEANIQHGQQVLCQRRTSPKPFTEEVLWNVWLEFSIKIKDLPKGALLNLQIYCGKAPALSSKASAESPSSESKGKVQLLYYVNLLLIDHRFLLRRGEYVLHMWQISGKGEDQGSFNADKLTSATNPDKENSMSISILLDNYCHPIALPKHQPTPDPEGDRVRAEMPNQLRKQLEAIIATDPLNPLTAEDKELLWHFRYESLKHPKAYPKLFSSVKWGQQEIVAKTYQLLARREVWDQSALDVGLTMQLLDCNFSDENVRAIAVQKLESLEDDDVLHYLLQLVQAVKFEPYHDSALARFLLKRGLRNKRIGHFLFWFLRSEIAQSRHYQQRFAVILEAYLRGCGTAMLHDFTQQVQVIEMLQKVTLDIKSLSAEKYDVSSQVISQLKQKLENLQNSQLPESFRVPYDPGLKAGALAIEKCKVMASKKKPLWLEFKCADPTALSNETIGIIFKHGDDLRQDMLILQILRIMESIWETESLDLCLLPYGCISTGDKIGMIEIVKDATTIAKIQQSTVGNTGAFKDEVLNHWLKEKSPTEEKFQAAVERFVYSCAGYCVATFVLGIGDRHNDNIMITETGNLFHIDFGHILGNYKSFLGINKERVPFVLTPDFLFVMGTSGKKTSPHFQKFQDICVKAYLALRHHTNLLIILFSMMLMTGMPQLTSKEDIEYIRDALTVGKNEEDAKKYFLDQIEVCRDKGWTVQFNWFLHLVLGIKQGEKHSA", "test": "cell-free assay, PI-3K isoforms", "type": "biochemical", "conditions": "Supplementary Figure 1"}, "[13]": {"test_system": "V3 cells", "test": "clonogenic survival assay, DNA-PKcs-deficient cells", "type": "cell-based, Chinese hamster", "summary_of_the_method": "as §2"}, "[14]": {"test_system": "LoVo cells", "test": "clonogenic survival assay", "type": "cell-based, human", "summary_of_the_method": "as §3"}, "[15]": {"test_system": "T47D cells", "test": "clonogenic survival assay", "type": "cell-based, human", "summary_of_the_method": "as §3"}, "[16]": {"test": "solubility", "type": "physicochemical", "conditions": "compared with NU7441"}, "[17]": {"conditions": "female, Balb C, mouse, ip, 10 mg/kg"}, "[18]": {"conditions": "female, Balb C, mouse, iv, 10 mg/kg"}, "[19]": {"conditions": "female, Balb C, mouse, po, 10 mg/kg"}, "[20]": {"conditions": "1 μM, 16 hr exposure, single agent"}}, "note": "Several values for one entry are separate records, joined by “and”; a condition that tells them apart may be missing. Equal values may be shown once. Read-outs that look alike come from different tables or passages of the source.", "data": [{"compound": "CCN1CCN(CC(=O)Nc2ccc(-c3cccc4c(=O)cc(N5CCOCC5)oc34)c3sc4ccccc4c23)CC1", "note": "[KU-0060648, 2-(4-ethylpiperazin-1-yl)-N-(4-(2-morpholino-4-oxo-4H-chromen-8-yl)dibenzo[b,d]thiophen-1-yl)acetamide]", "values": [{"measurement": "IC50", "setting": "[1]", "result": "39 nM and 40 nM"}, {"measurement": "inhibition at 25 mg/kg", "setting": "[2]", "result": "~100", "unit": "%"}, {"measurement": "GI50", "setting": "[3]", "result": 1000, "unit": "nM"}, {"measurement": "inhibition at 1 µM", "setting": "[3]; read-out: inhibition of cell growth", "result": "> 50", "unit": "%"}, {"measurement": "CL", "setting": "[4]; 10 mg/kg i.p", "result": 54, "unit": "mL/min/kg"}, {"measurement": "CL", "setting": "[4]; 10 mg/kg p.o", "result": 35, "unit": "mL/min/kg"}, {"measurement": "AUC(0-inf)", "setting": "[4]; [17]", "result": 3150, "unit": "ng·h/mL"}, {"measurement": "Cmax", "setting": "[4]; [17]", "result": 900, "unit": "ng/mL"}, {"measurement": "Tmax", "setting": "[4]; [17]", "result": 0.5, "unit": "h"}, {"measurement": "bioavailability", "setting": "[4]; [17]", "result": 78, "unit": "%"}, {"measurement": "half-life", "setting": "[4]; [17]", "result": 1.77, "unit": "h"}, {"measurement": "AUC(0-inf)", "setting": "[4]; [18]", "result": 4030, "unit": "ng·h/mL"}, {"measurement": "Cmax", "setting": "[4]; [18]", "result": 1900, "unit": "ng/mL"}, {"measurement": "Tmax", "setting": "[4]; [18]", "result": 0.0833, "unit": "h"}, {"measurement": "clearance", "setting": "[4]; [18]", "result": 41, "unit": "mL/min/kg"}, {"measurement": "half-life", "setting": "[4]; [18]", "result": 1.7, "unit": "h"}, {"measurement": "AUC(0-inf)", "setting": "[4]; [19]", "result": 4780, "unit": "ng·h/mL"}, {"measurement": "Cmax", "setting": "[4]; [19]", "result": 900, "unit": "ng/mL"}, {"measurement": "Tmax", "setting": "[4]; [19]", "result": 2, "unit": "h"}, {"measurement": "bioavailability", "setting": "[4]; [19]", "result": 119, "unit": "%"}, {"measurement": "half-life", "setting": "[4]; [19]", "result": 2.37, "unit": "h"}, {"measurement": "fold enhancement of etoposide cytotoxicity", "setting": "[5]; M059-Fus-1, 1 μM KU-0060648, 16 hours", "result": 4, "unit": "fold"}, {"measurement": "fold enhancement of doxorubicin cytotoxicity", "setting": "[5]; M059-Fus-1, 1 μM KU-0060648, depending on the doxorubicin concentration", "result": "up to 32 fold"}, {"measurement": "reduction in cell viability, compound alone", "setting": "[5]; M059-Fus-1, 1 μM, 16 hours", "result": "< 5", "unit": "%"}, {"measurement": "inhibition of AKT phosphorylation", "setting": "[6]; at 10 μM", "result": 42, "unit": "%"}, {"measurement": "IC50", "setting": "[6]; read-out: IC50 PI-3K-mediated AKT phosphorylation, IGF-1 stimulated", "result": "> 10000", "unit": "nM"}, {"measurement": "concentration maintained in the tumour", "setting": "[7]; SW620 xenografts, 12.5 mg/kg i.v., for at least 4 hours", "result": "over 1 μM"}, {"measurement": "concentration at 60 min", "setting": "[7]; plasma", "result": "2100 ± 500", "unit": "nM"}, {"measurement": "concentration at 120 min", "setting": "[7]; plasma", "result": "700 ± 200", "unit": "nM"}, {"measurement": "concentration at 60 min", "setting": "[7]; tumour (SW620 xenograft)", "result": "4900 ± 300", "unit": "nM"}, {"measurement": "concentration at 120 min", "setting": "[7]; tumour (SW620 xenograft)", "result": "2900 ± 400", "unit": "nM"}, {"measurement": "concentration maintained in the tumour", "setting": "[8]; MCF7 xenografts, 12.5 mg/kg i.v., for at least 4 hours", "result": "over 1 μM"}, {"measurement": "concentration at 60 min", "setting": "[8]; plasma", "result": "1000 ± 600", "unit": "nM"}, {"measurement": "concentration at 120 min", "setting": "[8]; plasma", "result": "800 ± 500", "unit": "nM"}, {"measurement": "concentration at 60 min", "setting": "[8]; tumour (MCF7 xenograft)", "result": "7000 ± 3800", "unit": "nM"}, {"measurement": "concentration at 120 min", "setting": "[8]; tumour (MCF7 xenograft)", "result": "4700 ± 1100", "unit": "nM"}, {"measurement": "fold enhancement of etoposide cytotoxicity", "setting": "[9]; 1 μM KU-0060648, 16 hours", "result": "> 13", "unit": "fold"}, {"measurement": "reduction in cell viability, compound alone", "setting": "[9]; 1 μM, 16 hours", "result": "< 15", "unit": "%"}, {"measurement": "Fold enhancement of doxorubicin cytotoxicity (survival cytotoxic alone/survival cytotoxic + 1 μM KU-0060648)", "setting": "[10]; SW620, 100 nM doxorubicin, 16 hr", "result": "12 fold and 12±8 fold"}, {"measurement": "overall cell survival (clonogenic)", "setting": "[10]; SW620, 1 μM, 16 hr exposure, single agent", "result": "≥ 80", "unit": "%"}, {"measurement": "overall cell survival (clonogenic)", "setting": "[11]", "result": "≥ 80", "unit": "%"}, {"measurement": "potency rank among the four PI-3K isoforms", "setting": "[12]", "result": "least potency"}, {"measurement": "fold enhancement of etoposide cytotoxicity", "setting": "[13]; V3, 1 μM KU-0060648, 16 hours", "result": 2.5, "unit": "fold"}, {"measurement": "reduction in cell viability, compound alone", "setting": "[13]; V3, 1 μM, 16 hours", "result": "< 15", "unit": "%"}, {"measurement": "Fold enhancement of doxorubicin cytotoxicity (survival cytotoxic alone/survival cytotoxic + 1 μM KU-0060648)", "setting": "[14]; 100 nM doxorubicin, 16 hr", "result": "73±29", "unit": "fold"}, {"measurement": "overall cell survival (clonogenic)", "setting": "[14]; [20]", "result": "≥ 80", "unit": "%"}, {"measurement": "Fold enhancement of doxorubicin cytotoxicity (survival cytotoxic alone/survival cytotoxic + 1 μM KU-0060648)", "setting": "[15]; 100 nM doxorubicin, 16 hr", "result": "58±35", "unit": "fold"}, {"measurement": "overall cell survival (clonogenic)", "setting": "[15]; [20]", "result": "≥ 80", "unit": "%"}, {"measurement": "fold greater solubility", "setting": "[16]", "result": "> 500", "unit": "fold"}]}]}
